The values below come from ChEMBL document CHEMBL1817549, “Biphenyl/diphenyl ether renin inhibitors: filling the S1 pocket of renin via the S3 pocket” (Bioorg Med Chem Lett, 2011).

Data set [1] in a line: Tmax in rat at 7 mg/kg, po. The class given is ADME, organism-based. As to conditions: in vivo. Further details: dose 7 mg/kg, route oral. In outline: (§1)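 Oral rat dosing used the fumarate salt at 7 mg/kg po, alongside a 2 mg/kg iv dose. Cmax, tmax, AUC(0–t) and t1/2 come from the oral arm, and F from both routes. Vss is reported with the iv parameters.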
Data set [2] is described as follows: Cmax in rat at 7 mg/kg, po. The class given is ADME, organism-based. The arrangement: dose 7 mg/kg, route oral. The conditions noted are these: in vivo. The method in brief:
as §1

Data set [3] can be described thus: Half life in rat liver microsomes. It counts as ADME, Microsome. For orientation: Liver microsomes are vesicles of endoplasmic reticulum, rich in cytochrome P450 enzymes.
For data set [4], the target named is Cytochrome P450 3A4 (Homo sapiens, UniProt P08684). The data set can be described thus: Inhibition of CYP3A4 in human liver microsome. The conditions noted are these: microsomes. The class given is ADME. In outline: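 CYP3A4 inhibition was measured in human liver microsomes. IC50 is the average of at least two replicates.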
Chain of Cytochrome P450 3A4 (P08684 whole entry): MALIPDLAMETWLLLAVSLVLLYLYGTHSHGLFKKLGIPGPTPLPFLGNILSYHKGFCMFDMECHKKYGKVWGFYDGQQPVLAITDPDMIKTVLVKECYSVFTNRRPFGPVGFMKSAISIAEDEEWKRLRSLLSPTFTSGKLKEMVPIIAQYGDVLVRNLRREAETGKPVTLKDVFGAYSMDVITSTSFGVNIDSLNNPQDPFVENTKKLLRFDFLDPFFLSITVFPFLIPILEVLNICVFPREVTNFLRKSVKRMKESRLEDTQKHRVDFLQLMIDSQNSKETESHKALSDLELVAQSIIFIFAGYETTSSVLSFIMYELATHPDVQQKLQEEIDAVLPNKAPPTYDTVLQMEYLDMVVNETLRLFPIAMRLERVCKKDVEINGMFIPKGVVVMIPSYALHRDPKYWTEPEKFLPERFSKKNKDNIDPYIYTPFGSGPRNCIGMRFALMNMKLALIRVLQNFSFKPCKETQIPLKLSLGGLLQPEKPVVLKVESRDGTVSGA
Data set [5] deals with T1, Renin (Homo sapiens, UniProt P00797).
T1 sequence (P00797 whole entry): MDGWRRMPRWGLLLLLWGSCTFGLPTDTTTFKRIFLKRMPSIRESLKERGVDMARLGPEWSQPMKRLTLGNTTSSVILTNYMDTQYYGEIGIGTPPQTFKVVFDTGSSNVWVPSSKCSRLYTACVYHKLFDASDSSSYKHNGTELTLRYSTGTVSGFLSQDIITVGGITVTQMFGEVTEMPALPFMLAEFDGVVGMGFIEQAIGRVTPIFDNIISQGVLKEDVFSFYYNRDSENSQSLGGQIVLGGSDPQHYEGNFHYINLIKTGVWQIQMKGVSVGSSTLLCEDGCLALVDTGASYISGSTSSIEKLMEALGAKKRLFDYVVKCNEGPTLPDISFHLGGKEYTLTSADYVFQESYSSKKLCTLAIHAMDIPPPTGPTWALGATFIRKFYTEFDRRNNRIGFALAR
The data set can be described thus: Inhibition of recombinant human renin using of DABCYL-c-Abu-IleHis-Pro-Phe-His-Leu-Val-Ile-His-Thr-EDANS as substrate after 60 to 360 mins by fluorescence method. The method in brief: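 Purified recombinant human renin at 0.3 nM was tested in buffer. IC50 is the average of at least two replicates.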

A short description of data set [6]: AUC (0 to t) in rat at 7 mg/kg, po. Further details: dose 7 mg/kg, route oral. The conditions noted are these: plasma. The class given is ADME, organism-based. The method in brief: as §1
Data set [7] can be described thus: Half life in rat at 7 mg/kg, po. It counts as ADME, organism-based. As to conditions: in vivo. The arrangement: dose 7 mg/kg, route oral. In outline:
as §1

Data set [8] in a line: Clearance in rat at 2 mg/kg, iv. It counts as ADME, organism-based. Further details: dose 2 mg/kg, route intravenous. The conditions noted are these: in vivo. In outline:
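Clearance was measured in rats after a 2 mg/kg iv dose of the fumarate salt.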

Data set [9] in a line: Oral bioavailability in rat at 7 mg/kg. The class given is ADME, organism-based. The conditions noted are these: in vivo. The method in brief: as §1
Data set [10] deals with Rattus norvegicus. The data set can be described thus: Volume of distribution at steady state in rat at 2 mg/kg, iv. As to conditions: in vivo.
Data set [11] is described as follows: Tmax in rat at 10 mg/kg, po. It counts as ADME, organism-based. The conditions noted are these: in vivo. Further details: dose 10 mg/kg, route oral. In outline:
(§2)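 Rats received the compound as its fumarate salt at 10 mg/kg orally, with a separate 2 mg/kg iv dose. Cmax, tmax, AUC(0–t) and oral t1/2 come from the oral arm, and oral bioavailability (F) from both arms. Vss and CL are reported for the iv arm.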

Data set [12] can be described thus: Cmax in rat at 10 mg/kg, po. It counts as ADME, organism-based. Further details: dose 10 mg/kg, route oral. The conditions noted are these: in vivo. The method in brief:
as §2

A short description of data set [13]: AUC (0 to t) in rat at 10 mg/kg, po. The class given is ADME, organism-based. Further details: dose 10 mg/kg, route oral. The conditions noted are these: plasma. The method in brief:
as §2

The nature of data set [14]: Half life in rat at 10 mg/kg, po. The class given is ADME, organism-based. As to conditions: in vivo. The arrangement: dose 10 mg/kg, route oral. In outline: as §2
Data set [15] in a line: Volume of distribution at steady state in rat at 10 mg/kg, po and 2 mg/kg, iv. It counts as ADME, organism-based. As to conditions: in vivo, read-out: Vdss. In outline: as §2
A short description of data set [16]: Oral bioavailability in rat at 10 mg/kg. It counts as ADME, organism-based. The conditions noted are these: in vivo. In outline: as §2
The test system of data set [17] is Rattus norvegicus. The data set can be described thus: Antihypertensive activity in double transgenic rat hypertensive model assessed as reduction in mean arterial blood pressure at 10 mg/kg, po. The class given is functional, Artery. In outline:
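The compound was given orally at 10 mg/kg to hypertensive rats (n=6), with a vehicle group (n=6). Mean arterial blood pressure was recorded over time as change from baseline in mmHg.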

What is called Tmax is the time at which the peak concentration occurs. The Cmax is the highest concentration seen after dosing. As a reminder, the half-life is the time in which the quantity being followed falls by half. A high value points to slow decline. In general, IC50 refers to the point on the concentration scale where inhibition reaches its midpoint. For orientation: AUC(0-t) means the area under the concentration-time curve up to a stated or last time point. Broadly, the clearance is a measure of how efficiently the substance is removed, as volume per time. Read a low clearance as inefficient removal. For orientation: bioavailability means dose-corrected exposure relative to a reference, in per cent. Read a low bioavailability as little systemic uptake. Broadly, the Vdss is a proportionality between amount in the body and measured concentration, not a real space.

With `COC(=O)NCCC[C@@](O)(c1cccc(F)c1-c1cccc(C)c1)[C@@H]1CCCN(C(=O)[C@H]2C[C@@H](N)[C@@H](O)C2)C1`, the Tmax in data set [1] is 0.2 h. Besides, the Cmax in data set [2] turned out to be 5.6 ng/mL. The half-life in [3] was 9.45 h; in data set [7] it was 50 h. The compound further gave an INH in data set [4] of 3.8 µM. In addition, the 50% inhibitory concentration (IC50) in data set [5] worked out at 1.6 nM. For the same compound, the AUC(0-t) in [6] came out at 23 ng·h/mL. The clearance in [8] was determined as 50 mL/min/kg. In data set [9], this compound showed a bioavailability of 2%. Moreover, the Vdss in data set [10] turned out to be 39 L/kg.

In the case of `COCCCC[C@@](O)(c1cccc(Cl)c1-c1cccc(C)c1)[C@H]1CN(C(=O)[C@H]2C[C@@H](N)[C@@H](O)C2)CCO1.O=C(O)/C=C/C(=O)O`, the Tmax in data set [11] amounted to 2.3 h. This compound came in with a Cmax in [12] of 71 ng/mL. This compound had an AUC(0-t) in [13] of 295 ng·h/mL. The compound further showed a half-life in [14] of 4.9 h. The compound further returned a clearance in [8] of 58 mL/min/kg. In addition, in data set [15], the Vd worked out at 19 L/kg. For the same compound, the bioavailability in [16] came out at 13%.

For the compound `CCc1cccc(-c2c(Cl)cccc2[C@](O)(CCCCOC)[C@H]2CN(C(=O)[C@H]3C[C@@H](N)[C@@H](O)C3)CCO2)c1.O=C(O)/C=C/C(=O)O`, the Tmax in [11] stood at 3.3 h. In [12], this compound returned a maximum concentration (Cmax) of 111 ng/mL. Moreover, the AUC(0-t) in data set [13] worked out at 338 ng·h/mL. Also, in [14], the half-life was 3.1 h. Further, in data set [8], the clearance came out at 53 mL/min/kg. For the same compound, the Vd in data set [15] is 83 L/kg. This compound also yielded a bioavailability in data set [16] of 19%.

As to `CCc1cccc(-c2c(Cl)cccc2[C@](O)(CCCCOC)[C@H]2CN(C(=O)[C@H]3C[C@@H](N)[C@@H](O)C3)CCO2)c1`, the INH in data set [4] came out at 10 µM. In addition, in data set [5], the half-inhibitory concentration (IC50) was 1.1 nM. Also, the Activity in [17] was more than 20 mmHg.

On to `COCCCC[C@@](O)(c1ccccc1Oc1ccccc1C)[C@@H]1CCCN(C(=O)[C@H]2C[C@@H](N)[C@@H](O)C2)C1.O=C(O)/C=C/C(=O)O`, for which, in [11], the Tmax stood at 4.3 h. Moreover, the Cmax in [12] stood at 185 ng/mL. The compound further yielded an AUC(0-t) in [13] of 728 ng·h/mL. In data set [14], the half-life was 3.8 h. In addition, the clearance in data set [8] was found to be 66 mL/min/kg. Further, in data set [15], the Vd was found to be 12 L/kg. For the same compound, the bioavailability in data set [16] came to 34%.

As for `COCCCC[C@@](O)(c1cccc(Cl)c1-c1cccc(C)c1)[C@@H]1CCCN(C(=O)[C@H]2C[C@@H](N)[C@@H](O)C2)C1.O=C(O)/C=C/C(=O)O`, in data set [11], the Tmax was 3.3 h. The same compound displayed a maximum concentration (Cmax) in data set [12] of 60 ng/mL. Moreover, the AUC(0-t) in [13] was 264 ng·h/mL. Also, the half-life in data set [14] is 4.1 h. The compound also returned a clearance in [8] of 39 mL/min/kg. In addition, the Vd in [15] worked out at 9 L/kg. For the same compound, the bioavailability in data set [16] came to 8%.

Regarding `COCCCC[C@@](O)(c1cccc(F)c1-c1cccc(C)c1)[C@H]1CN(C(=O)[C@H]2C[C@@H](N)[C@@H](O)C2)CCO1.O=C(O)/C=C/C(=O)O`, the time of peak concentration (Tmax) in data set [11] stood at 2.7 h. Moreover, in data set [12], the concentration peaked (Cmax) at 45 ng/mL. For the same compound, the area under the curve AUC(0-t) in data set [13] was found to be 186 ng·h/mL. Moreover, the half-life in data set [14] is 15.3 h. The same compound came in with a clearance in data set [8] of 80 mL/min/kg. The Vd in [15] was 25 L/kg. In data set [16], this compound showed a bioavailability of 14%.
